Data from ChEMBL document CHEMBL1121893, “N-Aralkyl substitution of 2-amino-5,6- and -6,7-dihydroxy-1,2,3,4-tetrahydronaphthalenes. 1. Cardiac and pressor/depressor activities” (J Med Chem, 1981).
Calls of active or inactive are those of the source. The calls are words filed in the database; no cut-off is given here.

Assays:
Canis familiaris [1] = species on record: Canis familiaris; assay: Cardioselectivity expressed as change in blood pressure for 100% increase in right ventricular contractile force in dogs; CF(100) levels not obtained; type: functional, organism-based; settings: Canis lupus familiaris
How it was run: (§1)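 Mongrel dogs of either sex, pentobarbital sodium anaesthesia (30 mg/kg iv, supplemented as needed), ventilated. Femoral arterial BP recorded, drugs given into a forelimb vein as iv boluses in saline with 0.5 mg/mL sodium bisulfite. Right ventricular CF measured by Walton-Brodie strain gauge. Peak response taken per dose, doses raised in 2-fold steps until CF rose 100%. HR and BP changes read at 50% and 100% CF increase. Means ± SEM.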

Canis familiaris [2] = species on record: Canis familiaris; assay: Cardioselectivity expressed as change in blood pressure for 50% increase in right ventricular contractile force in dogs; type: functional, Canis lupus familiaris; how it was run: as §1
Canis familiaris [3] = species on record: Canis familiaris; assay: Ionotropic selectivity expressed as change in heart rate for 100 percent increase in right ventricular contractile force in dogs; CF(100) levels not obtained; type: functional, organism-based; settings: Canis lupus familiaris; how it was run: as §1
Canis familiaris [4] = species on record: Canis familiaris; assay: Ionotropic selectivity expressed as change in heart rate for 50 percent increase in right ventricular contractile force in dogs; type: functional, Canis lupus familiaris; how it was run: as §1
Canis familiaris [5] = species on record: Canis familiaris; assay: Inotropic potency expressed as 100 percent increase in right ventricular contractile force in dogs; CF(100) levels not obtained; type: functional, organism-based; settings: Canis lupus familiaris; Heart right ventricle; how it was run: as §1
Canis familiaris [6] = species on record: Canis familiaris; assay: Inotropic potency expressed as 50 percent increase in right ventricular contractile force in dogs; type: functional, Canis lupus familiaris, Heart right ventricle; how it was run: as §1
Cavia porcellus [7] = species on record: Cavia porcellus; assay: (§2) Effective concentration for increasing potency force in guinea pig isolated left atria; type: functional
How it was run: (§3)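 Isolated guinea pig left and right atria, field stimulated with 5 ms pulses and allowed to stabilise 60 min with periodic washing. An isoproterenol cumulative concentration-response curve was run first, tissues washed, then a cumulative curve with the test compound. Force was read in both atria and rate in right atria. Intrinsic activity = maximal response ÷ isoproterenol maximum. EC20 was given where EC50 was not reached. Means ± SE.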

Cavia porcellus [8] = species on record: Cavia porcellus; assay: (§4) Effective concentration for increasing potency rate in guinea pig isolated right atria; type: functional; how it was run: as §3
Cavia porcellus [9] = species on record: Cavia porcellus; assay: Compound was tested for or relative intrinsic activity in guinea pig isolated atrium left atria; type: functional, Cardiac atrium; how it was run: as §3
Cavia porcellus [10] = species on record: Cavia porcellus; assay: Compound was tested for relative intrinsic activity in guinea pig isolated atrium right atria; type: functional, Cardiac atrium; how it was run: as §3
Canis familiaris [11] = species on record: Canis familiaris; assay: Cardioselectivity expressed as change in blood pressure for 100% increase in right ventricular contractile force in dogs; type: functional, Canis lupus familiaris
How it was run: (§5)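 Mongrel dogs of either sex, anesthetized with pentobarbital sodium (30 mg/kg iv) and ventilated. Femoral-artery blood pressure, heart rate and right ventricular contractile force were recorded, the force by strain gauge with the muscle stretched to 140% of in situ length. After 30 min equilibration, iv bolus doses in saline with 0.5 mg/mL bisulfite were doubled until contractile force rose 100%. Peak responses were taken.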

Canis familiaris [12] = species on record: Canis familiaris; assay: Inotropic potency expressed as 100 percent increase in right ventricular contractile force in dogs; type: functional, Canis lupus familiaris, Heart right ventricle; how it was run: as §5
Canis familiaris [13] = species on record: Canis familiaris; assay: Ionotropic selectivity expressed as change in heart rate for 100 percent increase in right ventricular contractile force in dogs; type: functional, Canis lupus familiaris; how it was run: as §5
[14] = Percentage increase in contractile force was determined by the effect of DMI (desmethylimipramine, 1 mg/kg, iv) at 50 ug/kg
Cavia porcellus [15] = species on record: Cavia porcellus; assay: Effective concentration for increasing potency in guinea pig isolated right atria; type: functional; how it was run: as §3
Canis familiaris [16] = species on record: Canis familiaris; assay: Inotropic potency expressed as 100 percent increase in right ventricular contractile force in dogs; CF(100) levels not obtained; CF(100) levels not obtained; type: functional, organism-based; settings: Canis lupus familiaris; Heart right ventricle; how it was run: as §1
Canis familiaris [17] = species on record: Canis familiaris; assay: Cardioselectivity expressed as change in blood pressure for 100% increase in right ventricular contractile force in dogs; CF(100) level not obtained; type: functional, organism-based; settings: Canis lupus familiaris; how it was run: as §1
Canis familiaris [18] = species on record: Canis familiaris; assay: Ionotropic selectivity expressed as change in heart rate for 100 percent increase in right ventricular contractile force in dogs; CF(100) level not obtained; type: functional, organism-based; settings: Canis lupus familiaris; how it was run: as §1
Canis familiaris [19] = species on record: Canis familiaris; assay: Inotropic potency expressed as 100 percent increase in right ventricular contractile force in dogs; CF(100) level not obtained; type: functional, organism-based; settings: Canis lupus familiaris; Heart right ventricle; how it was run: as §1
Cavia porcellus [20] = species on record: Cavia porcellus; assay: as §2; type: functional; remark: listed apart in the source
Cavia porcellus [21] = species on record: Cavia porcellus; assay: as §4; type: functional; remark: listed apart in the source
How it was run: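 Isolated atria were stabilized 60 min with periodic washing. A cumulative isoproterenol concentration-response curve was run, then washed out. A cumulative curve with the test compound followed. The EC50 was derived, or EC20 where 50% was not reached. Intrinsic activity is the maximal response relative to isoproterenol maximum.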

Compound | BP (Canis familiaris [2]) [mmHg] | HR (Canis familiaris [4]) [beats min-1] | Potency (Canis familiaris [6]) [nM/kg] | EC50 (Cavia porcellus [7]) [nM] | EC50 (Cavia porcellus [8]) [nM] | RIA (Cavia porcellus [9]) | RIA (Cavia porcellus [10]) | BP (Canis familiaris [11]) [mmHg] | Potency (Canis familiaris [12]) [nM/kg] | HR (Canis familiaris [13]) [beats min-1] | also measured
CC(C)NC1CCc2c(ccc(O)c2O)C1 (centres undefined) | -66 | 20 | 110 | 21000 | 1700 | 1.16 | 0.55 |  |  |  | BP (Canis familiaris [1]): CF(100) levels not obtained; HR (Canis familiaris [3]): CF(100) levels not obtained; Potency (Canis familiaris [5]): CF(100) levels not obtained
CC(CCc1ccc(O)cc1)NCCc1ccc(O)c(O)c1 (centres undefined) [DOBUTAMINE] | 3 | 3 | 4.1 | 150 | 470 | 1.12 | 0.9 | 4 | 13.2 | 17 | 
CC(Cc1ccc(O)c(O)c1)NC1CCc2c(ccc(O)c2O)C1 (centres undefined) | -42 | 26 | 7.2 | 250 | 160 | 1.02 | 0.87 | -54 | 20.1 | 40 | 
NC1CCc2cc(O)c(O)cc2C1 (centres undefined) | 29 | -12 | 173 | 2500 | 33000 | 1.06 | 0.61 | 61 | 457 | 21 | Increase [14]: 5%
CC(C)NCC(O)c1ccc(O)c(O)c1 (centres undefined) [ISOPROTERENOL] | -17 | 13 | 0.11 | 3.2 | 6.2 | 1 | 1 | -27 | 0.35 | 35 | 
CC(Cc1ccc(O)c(O)c1)NC1CCc2cc(O)c(O)cc2C1 (centres undefined) | -39 | -5 | 11.4 | 280 |  | 0.95 | 0.69 |  | 27 | 4 | EC50 (Cavia porcellus [15]): 2200 nM
NC1CCc2c(ccc(O)c2O)C1 (centres undefined) | 41 | 11 | 410 | 4400 | 38000 | 1.05 | 0.69 |  |  |  | BP (Canis familiaris [1]): inactive; HR (Canis familiaris [3]): inactive; Potency (Canis familiaris [16]): inactive; Increase [14]: 18%
CC(CCc1ccc(O)cc1)NC1CCc2c(ccc(O)c2O)C1 (centres undefined) | -51 | 20 | 27.7 | 730 | 1800 | 1.11 | 0.78 | -61 | 196 | 41 | 
CC(C)NC1CCc2cc(O)c(O)cc2C1 (centres undefined) | 46 | 9 | 1560 | 49000 |  | 0.78 | 0.24 |  |  |  | BP (Canis familiaris [17]): CF(100) level not obtained; HR (Canis familiaris [18]): CF(100) level not obtained; Potency (Canis familiaris [19]): CF(100) level not obtained; EC20 (Cavia porcellus [15]): 200000 nM
CC(CCc1ccc(O)c(O)c1)NC1CCc2cc(O)c(O)cc2C1 (centres undefined) | -36 | 20 | 24.6 |  | 1200 |  | 0.35 | -11 | 109 | 45 | 
CC(CCc1ccc(O)cc1)NC1CCc2cc(O)c(O)cc2C1 (centres undefined) | 13 | -3 | 140 |  |  | 0.38 | 0.15 | 60 | 410 | 19 | EC20 (Cavia porcellus [20]): 2700 nM; EC20 (Cavia porcellus [15]): > 110000 nM
NCCc1ccc(O)c(O)c1 [DOPAMINE] | -15 | 5 | 58.1 | 1700 | 1500 | 1.15 | 1 | -5 | 125 | 12 | 
Oc1cc2c(cc1O)CC(NC1CCc3cc(O)c(O)cc3C1)CC2 (centres undefined) | 78 | 31 | 961 |  |  | 0.38 | 0.08 | 84 | 2650 | 62 | EC20 (Cavia porcellus [20]): 2400 nM; EC20 (Cavia porcellus [21]): > 110000 nM
Oc1ccc(CCNC2CCc3cc(O)c(O)cc3C2)cc1O (centres undefined) | 50 | 11 | 85 | 1500 |  | 0.84 | 0.67 | 72 | 189 | 30 | EC50 (Cavia porcellus [15]): 16000 nM
